# High-throughput results (PubChem)
# Only a selection was taken, and hits are over-represented in it overall.
# CHOP UPR activ: apoptotic UPR (CHOP) activation | 330,000 compounds, 0.34% hits | activation, % at 10 µM | CHO-CHOP luciferase reporter, luminescence; percent of tunicamycin response over DMSO baseline;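 active means at 10 µM dose, activation of 40% or more, normalized to positive control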;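 further: 100% = tunicamycin at 10 µg/mL and 0% = DMSO alone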
#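 Assay system: CHO cells with stable CHOP pathway luciferase reporter; Buffer or medium: F12 plus 10% serum; Times: 16-18 h cell attachment, then 6 h compound exposure, 37 °C; Signal: luciferase luminescence; Read-out basis: percent activation relative to tunicamycin control; Control set: tunicamycin high control, DMSO low control.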
# CHOP inh: inhibitors of CHOP induction in ER stress response; AID 2732; 220,000 compounds, 3.8% hits; CHO-K1 CHOP-promoter luciferase, tunicamycin-induced, 15-18 h; inhibition, % at 10 µM;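 active means compounds that reduced the stress-induced luciferase reporter signal by more than about 70% of percent inhibition, limit read from the data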;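 further: 0% = tunicamycin plus vehicle and 100% = wells without tunicamycin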
# XBP1 UPR activ: activators of adaptive arm of unfolded protein response (XBP1); 330,000 compounds, 0.33% hits; CHO-XBP1 luciferase reporter, IRE1-XBP1 UPR activation, luminescence; percent of tunicamycin response, DMSO as zero; AID 463104; activation, % at 20 µM;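 active means versus positive control, 20 µM dose yields 30% or more activation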;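 further: 100% = tunicamycin at 10 µg/mL and 0% = DMSO only wells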
#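 Test system: CHO-XBP1 luciferase reporter cells | Buffer or medium: Serum-containing F12 medium, 10% FBS | Schedule: 6 h compound exposure at 37 °C, 5% CO2 | Detection: Steady-Glo luciferase glow luminescence, 10 min after reagent addition | Read-out basis: Activation, % of tunicamycin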
# A1 inh: inhibitors of the anti-apoptotic protein A1, read as caspase activation; AID 2462; 330,000 compounds, 0.066% hits; MEF A1-2A-BIM cells, Caspase-Glo 3/7 luminescence, 3 h; percent of clofoctol response, vehicle zero; caspase activation, % (concentration not given with the values);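 active means over half of replicate activation scores above 10%, or exactly half above 10 with the replicate mean above 10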
# The depositor's hits bear a star; . = no result shown; ! = a repeat was not active.
SMILES,CHOP UPR activ,CHOP inh,XBP1 UPR activ,A1 inh
O=C(c1cc2nc(-c3ccco3)cc(C(F)(F)F)n2n1)N1CCCc2ccccc21,0.6,70.8*,0.3,0.4
CCOc1ccc2oc(C(=O)OCC(=O)NC3CCCC3)c(C)c2c1,2.0,.,-0.5,0.9
Cc1ccc(SC[C@H](Cc2ccccc2)N2CC[C@@H](NC(=O)OCc3ccccc3)CCC2=O)cc1,1.6,.,-2.8,0.0
N#C/C(=C/c1ccc(N2CCOCC2)o1)c1ccc(Br)cc1,4.3,25.8,0.6,3.5
Cc1cc(C)c(S(=O)(=O)/N=C2\C=C(NS(=O)(=O)c3ccccc3)C(=O)c3ccccc32)c(C)c1,5.3,.,-3.5,0.0
CC1CCCN(S(=O)(=O)c2cc3c4c(c2)CCN4C(=O)CC3)C1 (stereo not given),1.6,.,1.0,0.5
CCn1cc(C(=O)O)c(=O)c2cc(F)c(N/N=C/c3ccccc3)cc21,0.7,103.1*,-0.5,-0.6
O=[N+]([O-])c1ccc(Oc2ncccn2)cc1,-1.1,.,6.5,0.8
O=C(c1cc(C(=O)NCCc2ccccc2)c(=O)n(CCc2ccccc2)c1)c1cc(Cl)ccc1O,6.6,82.4*,6.1,1.9
COc1ccc(-c2csc(C3=C(O)CN(Cc4ccc(S(N)(=O)=O)cc4)C3=N)n2)cc1OC,-1.7,56.5,-0.8,-0.1
Cc1cnc(NC(=O)c2ccc(-c3nc4ccccc4s3)o2)s1,2.4,73.8*,0.5,-0.7
CCc1ccc(NC(=S)N2CCN(S(=O)(=O)c3ccccc3)CC2)cc1,-0.9,.,-2.1,2.6
CCN(CC)c1ccc(/C=N/NC(=O)c2ccco2)c(O)c1,0.2,62.4,13.0,-4.2
COc1ccc(N=Cc2c(O)ccc3ccccc23)cc1,-0.3,79.5*,-3.9,-0.7
COc1cc(NC(=O)c2cccs2)c(C(=O)OCC(=O)NCc2ccccc2)cc1OC,-1.4,87.1*,4.5,0.3
Cc1ccc(S(=O)(=O)O/N=C2\CCCc3ccccc32)cc1,1.6,11.7,0.8,0.0
CCCCN(C(=O)c1ccco1)c1nnc(-c2cc(OC)c(OC)c(OC)c2)s1,0.7,72.6*,1.0,-0.3
COC(=O)c1ccc(NC(=O)Nc2ccc(F)c(Cl)c2)cc1,3.9,86.0*,0.4,0.1
O=C(Nc1cc(C(F)(F)F)ccc1Cl)c1ccc(NC(=O)C(F)(F)F)cc1,0.8,45.0,-0.9,-0.9
COC(=O)CN1C(=S)N(c2ccc(Cl)cc2)C(=O)C1CC(=O)Nc1ccc(F)cc1 (stereo not given),0.9,29.1,-2.4,0.1
COc1ccc(NC(=O)c2cc(-c3ccccc3O)n[nH]2)cc1Cl,4.1,.,1.5,-2.8
CCOC(=O)c1cnc2ccc(C)cc2c1Nc1ccc(N2CCOCC2)cc1,1.4,72.4*,-1.8,0.7
COc1ccc(NC(=S)N/N=C2/CCCc3c(C)cc(C)cc32)cc1,0.1,77.3*,5.3,1.5
Cc1cccc(C(=O)OCC(=O)NC(=O)c2ccccc2)c1O,1.5,.,2.4,-0.4
CCOc1ccc(S(=O)(=O)NC(C)(C)C)cc1-c1nc2c(C(C)(C)C)nn(C)c2c(=O)[nH]1,2.5,81.3*,-2.1,-0.6
SMILES,CHOP UPR activ,CHOP inh,XBP1 UPR activ,A1 inh
COc1ccc(-c2noc3c2-c2nc(-c4ccccc4F)sc2CC3)cc1,0.1,.,-1.1,0.7
CCN(C(=O)CCN1C(=O)c2ccccc2S1(=O)=O)c1ccccc1,1.0,.,-0.7,5.7*
O=C(CSCc1ccccc1)NNc1c(F)c(F)cc(F)c1F,-1.0,.,7.4,-0.2
COC(=O)c1ccc(NC(=O)Nc2ccc([N+](=O)[O-])cc2)cc1,-0.5,.,-0.6,-0.4
Cc1ccc(C(C(=O)NC2CCCCC2)N(Cc2ccco2)C(=O)Cc2c[nH]c3ccccc23)o1 (stereo not given),-0.7,86.5*,0.1,0.4
CC1=C(C(=O)OC(C)C)C(c2cccnc2)C2=C(CCCC2=O)N1 (stereo not given),-1.8,91.2*,0.5,-0.2
CCC(C(=O)Nc1ccccc1OC)n1c(C(=O)OC)cc2ccsc21 (stereo not given),-2.1,81.2*,-6.4,-0.3
O=C(OCc1c(-c2ccccc2)ncc2ccccc12)c1cccs1,0.0,.,3.9,1.6
Cc1ccc(C(=O)CSc2nnc(CNc3ccc(C)cc3C)o2)cc1,0.0,71.5*,4.3,-0.4
O=C(COc1cccc2ccccc12)N1c2ccccc2CCc2ccccc21,0.9,73.5*,3.2,1.3
OC(COc1cccc2ccccc12)CN1CCN(c2ccccc2Cl)CC1 (stereo not given),.,76.4*,.,0.1
COc1ccc(Cn2c(O)c(C=Nc3ccc(O)cc3)c3ccccc3c2=O)cc1,-1.6,85.4*,1.3,0.6
CCOc1ccc(OCc2cccc(C(=O)N3CCCC3)c2)cc1,-4.2,22.7,-5.2,0.1
Cc1cc(C)c(C)c(S(=O)(=O)NCC(=O)Nc2sc3c(c2C(N)=O)CCCC3)c1C,2.2,94.6*,-3.3,0.6
Clc1ccccc1COc1ccc(/C=N/n2cnnc2)cc1,4.1,-1.0,-1.5,-0.8
CCC(C)n1c(=O)c(C(=O)Nc2ccccc2S(N)(=O)=O)c(O)c2ccccc21 (stereo not given),3.2,47.6,-1.0,0.9
COc1ccc(/C=N/NC(=O)Cc2csc(Nc3cccc(C(F)(F)F)c3)n2)c(OC)c1,-1.5,95.4*,-8.6,0.0
Cc1cccc(C)c1NC(=O)CSc1nnc([C@H](C)NC(=O)OC(C)(C)C)o1,-0.6,79.2*,-1.6,0.9
CC(C)CN(C(=O)COC(=O)c1c2c(nc3ccccc13)CCC2)c1c(N)n(Cc2ccccc2)c(=O)[nH]c1=O,1.8,.,-5.7,0.1
COc1ccc(/C=C/C(=O)NCc2cccnc2)cc1,1.6,15.0,-0.9,-0.8
N#C/C(=C(/O)COC(=O)CSc1ccc2ccccc2c1)c1nc2ccccc2[nH]1,-1.0,92.1*,0.9,-2.1
Cc1ccccc1Cn1c(=O)n(-c2ccccc2)c(=O)c2ccc(C(=O)NCc3ccco3)cc21,1.0,81.1*,-1.4,0.2
COC(=O)c1cc(OC)c(OC)cc1NC(=O)c1cccc(C)c1,-1.7,70.5*,-2.6,0.2
Cc1ccc(S(=O)(=O)N2CCCCC2)cc1NC(=O)c1cnccn1,1.0,.,-3.6,.
Cc1ccc(C(=O)NCC2(c3ccccc3)CCCC2)cc1,1.8,33.1,-4.1,-0.2
SMILES,CHOP UPR activ,CHOP inh,XBP1 UPR activ,A1 inh
Cc1ccc(-n2c(=O)c3ccc(C(=O)NCc4ccco4)cc3n(Cc3ccccc3C#N)c2=O)cc1,-2.9,6.3,-3.0,0.8
N#Cc1ccc(NCC(=O)Nc2ccc(S(=O)(=O)N3CCCCC3)cc2)cc1,0.0,.,-4.3,0.9
COc1ccccc1N1CCN(Cc2cc(=O)c(OCC(=O)NC(C)C)co2)CC1,-1.6,.,7.1,0.1
O=C(N/N=C/C1=C(N2CCOCC2)C(=C\c2ccccc2)/CC1)Nc1ccccc1,28.3,82.2*,16.5,0.4
Cc1ccc(CNc2ncnc3c2cnn3-c2ccccc2)cc1,2.0,95.3*,0.8,0.1
O=C(NC1CCCC1)c1cccc2c1C(=O)c1ccc(/C=C/c3ccccc3)cc1S2(=O)=O,-2.8,.,-3.5,40.2*
O=C(Cn1nc(-c2ccccc2)ccc1=O)Nc1ccc(NC(=O)c2ccccn2)cc1,21.8,93.7*,27.8,0.0
Nc1c(-c2ccc3c(c2)OCCO3)oc2ccccc2c1=O,0.7,.,3.3,-6.9
